The entries come from a sample that favours hits as a whole.
Fibroblast inh: blocks proliferation of human lung fibroblasts; LL 47 human lung fibroblast viability, ATP luminescence; stronger effect = lower value; viability, % at 10 µM; 85,000 tested, 1.1% active;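 active means viability at or below 50% in the single dose screen; inactive means viability above 50%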;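 further: compound exposure lasted 72 h before the ATP readout; 100% = median luminescence of untreated cell-only wells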
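Assay system: human lung fibroblast line LL 47, low passage. Input: 1,150 fibroblasts seeded per well. Times: overnight cell rest, 72 h compound treatment at 37 °C. Evaluation: % viability of median cell-only signal. Technique: luminescent ATP detection, CellTiter-Glo. Control set: cell-only wells, no compound.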
HUVEC inhibit: inhibitors of human endothelial cell proliferation; HUVEC proliferation, CellTiter-Glo luminescence, 72 h; stronger effect = lower value; viability, % at 10 µM (by protocol); 86,000 tested, 1.1% active; AID 648;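 active means viability at or below 30%; inactive means viability above 30%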;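 further: 100% = median luminescence of DMSO-only cell control wells on each plate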
HCT116 bCat-KO: beta-catenin-lacking colon tumor cell growth suppression. HCT116 beta-catenin knockout viability, CellTiter-Glo, 60 h; stronger effect = lower value. viability, % at 10 µM. 140,000 tested, 1.5% active;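 active means viability at or under a set limit, the compound median less 4 SD, cut at about 6% in these data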;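 further: 0% = Hyamine 1622 control at 20 µM and 100% = untreated cell control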
PTEN del growth: suppresses growth of cells with PTEN deletion. HCT116 PTEN-null viability, CellTiter-Glo, 60 h; stronger effect = lower value. viability, % at 10 µM. 140,000 tested, 1.2% active. AID 827;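 active means viability at or below a set limit, 4 SD under the median of all tested compounds, cut at about 3.7% in these data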;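 further: PTEN knockout HCT116 line with beta catenin targeted HCT116 as companion control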
H69AR inhibit: growth inhibitors of human H69AR lung tumor cells; H69AR lung tumor viability, ATP luminescence, 72 h; stronger effect = lower value; viability, % at 10 µM; 85,000 tested, 6% active;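 active means viability at or below 40%; inactive means viability above 40%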;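 further: multidrug resistant small cell line overexpressing MRP-1 efflux transporter; 100% = mean luminescence of untreated control wells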
* = called active by the depositor; / = not tested or not shown.

SMILES	Fibroblast inh	HUVEC inhibit	HCT116 bCat-KO	PTEN del growth	H69AR inhibit
Cc1ccc(C2=NC3(CCCCC3)N=C2SCC(=O)Nc2ccc3c(c2)OCCO3)cc1	/	/	57.5	58.2	/
C#CCSc1nsc(SCC#C)c1C#N	/	/	2.7*	5.3	/
COc1ccc(C(=O)n2c(-c3ccco3)nc3ccccc32)cc1	65.5	53.0	14.2	20.5	23.9*
OC(CNCCc1ccc(C(F)(F)F)cc1)COc1ccc2ccccc2c1 (configuration not stated)	/	/	8.9	22.6	/
Cc1cc(C)n(-c2nc(NCC(C)O)c3c4c(sc3n2)COC(C)(C)C4)n1 (configuration not stated)	92.6	91.8	72.7	76.2	58.5
Cc1cc2cc(CNC(=O)Cc3cccs3)ccc2n1C	107.3	60.7	/	/	37.6*
Cc1cccc(NC(=O)c2ccc([N+](=O)[O-])o2)n1	/	/	3.3*	2.5*	/
Cc1ccc(S(=O)(=O)NC2OC(=O)C(Cl)=C2Cl)cc1 (configuration not stated)	97.2	80.9	89.8	89.1	7.0*
CCOc1ccccc1NC(=O)COC(=O)CSc1ccc(Cl)cc1	/	/	102.5	93.8	/
CCCC[n+]1ccn(C2=C([O-])c3ccccc3C(=O)/C2=N\S(=O)(=O)c2ccc(Br)cc2)c1	/	/	37.0	48.5	/
Cc1ccc(S(=O)(=O)/N=C2\C(=O)c3ccccc3C([O-])=C2n2cc[n+](CCC(C)C)c2)cc1	44.2*	4.4*	3.7*	6.0	42.2
CCN(CC)P1(=O)OC(c2cc(OC)c(OC)c(OC)c2)=Nc2c1c(C)nn2-c1ccccc1 (configuration not stated)	83.2	89.4	92.8	101.3	28.1*
Cc1cnnn1-c1ccc(C(=O)CCl)cc1	53.7	65.3	78.2	89.5	0.0*
COc1ccccc1N1CCN(c2ccc(-c3ccccc3)nn2)CC1	49.9*	40.0	12.5	9.7	19.4*
CCOC(=O)c1[nH]c2ccccc2c1NC(=O)c1ccc2c(c1)OCO2	78.1	81.5	86.4	89.6	21.9*
O=[N+]([O-])c1cc([N+](=O)[O-])c(N2CCCCCC2)cc1NCCO	/	/	94.6	86.8	/
CCOC(=O)c1oc2ccccc2c1NC(=O)c1ccc2c(c1)OCO2	103.5	66.0	96.5	90.6	72.8
COc1ccc(Cl)cc1NC(=O)COC(=O)c1cc(NS(=O)(=O)c2cccs2)ccc1O	/	/	88.2	94.3	/
CC(=O)NC(CCS(C)(=O)=O)C(=O)Nc1ccc(Oc2ccccc2)cc1 (configuration not stated)	99.0	109.9	99.2	107.9	91.3
CCCNC(=O)NCCc1c(C)[nH]c2ccccc12	101.2	101.0	99.3	99.9	93.3
CCOC(=O)CN(Cc1sccc1C)C(=O)Nc1ccc(OCC)cc1	/	/	95.4	99.2	/
COc1ccccc1-c1cc(C(F)(F)F)nc(S(=O)(=O)CCCC(=O)O)n1	90.9	95.5	72.7	80.3	52.1
O=C(CSc1ncnc2c1nnn2-c1ccc(F)cc1)N1CCN(c2ccccc2)CC1	98.5	89.4	/	/	27.4*
Cc1ccc(OCC(=O)N/N=C/C=C/c2ccco2)cc1C	/	/	91.4	105.8	/
Cc1ccc2[nH]c(=O)c(CN(CCCN3CCOCC3)C(=O)Nc3cccc(Cl)c3)cc2c1	63.5	8.5*	39.8	33.4	20.2*
SMILES	Fibroblast inh	HUVEC inhibit	HCT116 bCat-KO	PTEN del growth	H69AR inhibit
CC(=O)NC(c1cccs1)c1cc([N+](=O)[O-])c2cccnc2c1O (configuration not stated)	/	/	5.6*	3.8*	/
O=C(CSc1nnc(COc2ccccc2)n1Cc1ccco1)c1ccc(F)cc1	83.2	91.4	88.3	84.1	38.9*
CCOc1ccc2c(C)nc(NC3=NC(C)(C)C=C(C)N3)nc2c1	83.1	78.7	12.4	8.9	94.2
O=C(Nc1cccc2ncccc12)c1ccc(-c2ccc(Br)cc2)o1	/	/	89.4	84.7	/
Cc1ccsc1/C=N/NC(=O)Cc1cccn1C	/	/	90.6	95.4	/
CCOc1ccc(OCC)c(Nc2cc(C)nc3nc(C)nn23)c1	87.5	66.4	73.0	59.0	32.0*
CN(C)CCOc1nc(-c2ccccc2)nc2c1oc1ccccc12	30.3*	4.4*	2.0*	3.0*	2.3*
COc1ccc(C(c2sc3ncnn3c2O)N2CC(C)OC(C)C2)cc1OC (configuration not stated)	88.3	29.4*	95.8	99.0	97.3
Cc1nnc(Sc2nc3ccccc3o2)c2ccccc12	93.8	79.6	17.8	16.0	6.8*
C/C(=C1/C(=O)N(c2ccc([N+](=O)[O-])cc2)N=C1c1ccccc1)N(C)C	/	/	3.3*	2.2*	/
O=c1c2c(nc3c(-c4ccccc4)c[nH]n13)CCCC2	78.9	83.1	89.1	111.1	58.2
CCCn1c(SCc2ccon2)nc2ccccc2c1=O	105.2	104.3	93.8	94.5	68.0

Source: PubChem (SRMLSC)
